RGS4 act: potentiators or activators of RGS4; B-score at 10 µM; AID 463111; 310,000 compounds, 0.92% hits; HEK293 M3R/inducible RGS4, carbachol calcium flux Fluo4; active compounds read low;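 active = B-score of the integrated calcium signal more than 4 SD below the library mean, with starting fluorescence not abnormally high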;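 also: negative B-score means reduced calcium response which marks RGS4 activation or potentiation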
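Material: Inducible-RGS4 HEK293 cells carrying M3 receptor; also added: carbachol at ECmax as muscarinic agonist stimulus; incubation: compound preincubation 20 min at room temperature before agonist; signal: Fluo4-AM (2 µM) calcium-flux fluorescence, kinetic read; measure: integrated calcium ratio converted to B score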
MrgX1 agonist: activates human MrgX1 receptor signaling | B-score at 10 µM | AID 588627 | 310,000 compounds, 0.44% hits | MrgX1-HEK293 cells, Fluo-4 calcium fluorescence, agonist mode; active compounds read high;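 active = calcium response B-score plate-corrected fluorescence ratio at least 3 library SD, with starting fluorescence B-score inside 5 SD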
Target sequence (Q96LB2 whole entry, looked up): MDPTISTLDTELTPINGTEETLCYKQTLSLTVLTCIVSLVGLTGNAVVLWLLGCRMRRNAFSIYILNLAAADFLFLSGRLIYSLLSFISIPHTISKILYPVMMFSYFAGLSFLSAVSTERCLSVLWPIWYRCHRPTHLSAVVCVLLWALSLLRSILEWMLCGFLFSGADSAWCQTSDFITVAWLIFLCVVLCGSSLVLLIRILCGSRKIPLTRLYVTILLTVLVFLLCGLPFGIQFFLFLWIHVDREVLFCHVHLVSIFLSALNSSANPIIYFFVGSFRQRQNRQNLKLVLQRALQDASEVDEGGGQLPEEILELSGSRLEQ
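Test system: HEK293 cells stably expressing human MrgX1 receptor; Input: fifteen thousand cells per well; Dosing: compound delivered in addition one of three; Schedule: overnight seeding, then 1 h dark dye loading; Technique: Fluo-4 NW calcium fluorescence; Measure: B-scored fluorescence response ratio; Controls: positive and negative controls per plate.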
MrgX1 allo act: human MrgX1 positive allosteric modulation, primary screen; AID 588675; Q96LB2; 310,000 compounds, 0.63% hits; B-score at 10 µM; MrgX1-HEK293, Fluo-4 calcium flux, FDSS; active compounds read high;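 active = plate-corrected calcium response at least 3 library SD above typical, normal starting fluorescence, not activating the receptor alone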;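 also: compound read alongside a low EC10 to EC30 dose of BAM8-22 agonist; peak minus trough fluorescence over baseline measured at the second addition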
MrgX1 antag: blocks BAM8-22 activation of human MrgX1 receptor | Q96LB2 | MRGX1-HEK293 calcium flux, Fluo-4, BAM8-22 antagonism; active compounds read low | B-score at 10 µM | 310,000 compounds, 1.3% hits | AID 588676;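 active = calcium-response B-score plate-corrected more than 3 library SD below zero, starting fluorescence within 5 deviations, no agonist response on first addition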;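 also: peak minus trough fluorescence over baseline after final BAM8-22 challenge near maximal dose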
RGS4 block: human RGS4 inhibition. HEK293 M3R/RGS4 inducible, Fluo-4 calcium flux; active compounds read high; triggered by carbachol at its EC20. B-score at 10 µM. 310,000 compounds, 0.45% hits;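 active = B-score, a plate-corrected calcium signal, over three deviations above library mean, with baseline fluorescence within five deviations of library mean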;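 also: RGS4 expression induced by doxycycline in cells with stable M3 receptor; B-score is computed from the integrated fluorescence ratio over baseline after carbachol; higher B-score means a larger calcium signal and so more RGS4 inhibition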
Target sequence (P49798 whole entry, looked up): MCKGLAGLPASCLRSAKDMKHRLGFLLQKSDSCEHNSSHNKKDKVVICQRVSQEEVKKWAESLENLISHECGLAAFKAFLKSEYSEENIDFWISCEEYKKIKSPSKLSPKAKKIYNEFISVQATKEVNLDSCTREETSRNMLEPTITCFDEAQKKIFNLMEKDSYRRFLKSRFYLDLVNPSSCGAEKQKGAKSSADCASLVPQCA
MrgX1 antag conf: reconfirmed antagonist of human MrgX1 receptor signaling; shares compounds with MrgX1 antag; MrgX1-HEK293, BAM8-22 calcium flux, Fluo-4; active compounds read low; remaining BAM8-22 calcium response % of control (active compounds read low), % at 10 µM; 2,300 compounds, 19% hits;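 active = remaining agonist calcium response no higher than 100% minus 3 SD of agonist-only control wells, with starting fluorescence near control levels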;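 also: agonist BAM8-22 given at a near maximal EC90 to ECmax level; peak minus minimum fluorescence divided by baseline after agonist addition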
HEK293 Ca flux: MrgX1 antagonist counter-screen hit in parental HEK293 cells; shares compounds with MrgX1 antag; Fluo-4 calcium fluorescence, FDSS; fluorescence ratio F(max-min)/F0 at 10 µM; 4,000 compounds, 2% hits; AID 624111;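 active = duplicate-averaged calcium fluorescence ratio at least three times the standard deviation of buffer wells, a nonspecific response in parental cells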
HEK293 Ca counter: counter-screen for MrgX1 allosteric activators: effect in parental HEK293 cells | shares compounds with MrgX1 antag | parental HEK293 calcium flux, Fluo-4 fluorescence ratio; active compounds read high | fluorescence ratio F(max-min)/F0 at 10 µM | 4,000 compounds, 0.4% hits | AID 624114;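 active = calcium fluorescence ratio, averaged over duplicates, at least 3 SD of the buffer-well ratio, meaning a nonspecific response in receptor-free cells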;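 also: untransfected parental HEK293 lacking MrgX1 used as counterscreen for MrgX1 allosteric activators; fluorescence change taken during the second addition on a kinetic imager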
HEK293 Ca cntr2: MrgX1 activator counter-screen hit in parental HEK293 cells. shares compounds with MrgX1 antag. Fluo-4 calcium fluorescence (FDSS); active compounds read high. fluorescence ratio F(max-min)/F0 at 10 µM. 4,000 compounds, 8.7% hits;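 active = calcium fluorescence ratio at least three times the spread of buffer wells, meaning a non-specific response in parental cells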
Each line names hits and unclear results; the compound was inactive in the other large screens (follow-up assays come after a bar, where shown). Shown are actives, neighbours in structure and some others; about 3.5% of the full set was active somewhere.

CCn1c2ccccc2c2cc(CN3CCN(S(=O)(=O)CC)CC3)ccc21	none
CCC1(c2ccccc2)NC(=O)N(CC(=O)Nc2ccc(S(=O)(=O)NC3=NCCCCC3)cc2)C1=O (stereo not drawn)	none
NC1=NC(=O)C(Cc2ccc(OC(F)(F)F)cc2)S1 (stereo not drawn)	none
CC(C)(Oc1ccc(Cl)cc1)C(=O)OCC(=O)N1CCCC1	MrgX1 antag -13 | MrgX1 antag conf inactive | HEK293 Ca flux inactive | HEK293 Ca counter inactive | HEK293 Ca cntr2 inactive
CC1Cc2ccccc2N1C(=O)CSc1nc2ccccc2n1CC(=O)N1CCOCC1 (stereo not drawn)	MrgX1 antag -4.6 | MrgX1 antag conf inactive | HEK293 Ca flux inactive | HEK293 Ca counter inactive | HEK293 Ca cntr2 inactive
O=C(CSc1nc2ccccc2s1)NCC1CCCO1 (stereo not drawn)	MrgX1 antag -5.9 | MrgX1 antag conf inactive | HEK293 Ca flux inactive | HEK293 Ca counter inactive | HEK293 Ca cntr2 inactive
Cc1cc(-c2ccccc2)nc(SCC(=O)N2CCCC2)n1	MrgX1 antag -5.4 | MrgX1 antag conf inactive | HEK293 Ca flux inactive | HEK293 Ca counter inactive | HEK293 Ca cntr2 inactive
O=C(c1cnc2n(c1=O)CCS2)N1CCc2ccccc21	none
CC(=O)NC(CC(=O)NCCc1ccccc1)c1ccccc1 (stereo not drawn)	MrgX1 antag -4.9 | MrgX1 antag conf inactive | HEK293 Ca flux inactive | HEK293 Ca counter inactive | HEK293 Ca cntr2 inactive
CC(C)c1nc2sc3c(=S)nc[nH]c3c2c2c1CCC2	none
COc1cccc(/C=N/Nc2ncnc(Cl)c2N)c1O	none
CC(=O)c1cccc(OCc2cc(C(=O)N3CCSCC3)no2)c1	MrgX1 antag -9 | MrgX1 antag conf inactive | HEK293 Ca flux inactive | HEK293 Ca counter inactive | HEK293 Ca cntr2 inactive
COc1ccc2c(c1)OC[C@H]1[C@H]2N2C(=O)c3cc(OC)c(OC)cc3NC(=O)[C@@]2(C)[C@H]1c1ccccc1	none (no result: RGS4 act, RGS4 block)
CC(Oc1ccc2ccc(=O)oc2c1)C(=O)NCCN1CCOCC1 (stereo not drawn)	none
CC(=O)Nc1ccc(S(=O)(=O)Nc2nc3ccccc3nc2Nc2ccc(N)cc2)cc1	MrgX1 antag -6.2 | MrgX1 antag conf 75% | HEK293 Ca flux inactive | HEK293 Ca counter inactive | HEK293 Ca cntr2 inactive
COCCNc1ccc(S(=O)(=O)N2CCCC2)cn1	MrgX1 antag -5 | MrgX1 antag conf inactive | HEK293 Ca flux inactive | HEK293 Ca counter inactive | HEK293 Ca cntr2 inactive
CC1CCC(C(C)C)C(OC(=O)CSc2nc(N)cc(=O)[nH]2)C1 (stereo not drawn)	none
CC(C)(C)N1CC(C(=O)Nc2ccc(S(N)(=O)=O)cc2)CC1=O (stereo not drawn)	MrgX1 antag -4.9 | MrgX1 antag conf inactive | HEK293 Ca flux inactive | HEK293 Ca counter inactive | HEK293 Ca cntr2 inactive
Cc1nnc(SCC(=O)NC(C)(C)C)n1NCc1c(F)cccc1Cl	none
COc1ccc(/C=C(/C#N)C(=O)Nc2ccccc2C)cc1C(=O)O	none
CCOc1ccc(-n2nc3c(SCCN4CCCC4)nnc(C)c3c2C)cc1	MrgX1 antag -4.7 | MrgX1 antag conf inactive | HEK293 Ca flux inactive | HEK293 Ca counter inactive | HEK293 Ca cntr2 inactive
O=C(Nc1ccc(NC(=O)c2cccs2)cc1)c1cccnc1	MrgX1 antag -5.8 | MrgX1 antag conf inactive | HEK293 Ca flux inactive | HEK293 Ca counter inactive | HEK293 Ca cntr2 inactive
CCOC(=O)CNc1c(N2CCN(c3ccccn3)CC2)c(=O)c1=O	MrgX1 antag -6.5 | MrgX1 antag conf inactive | HEK293 Ca flux inactive | HEK293 Ca counter inactive | HEK293 Ca cntr2 inactive
Fc1ccc(C(CCNCc2ccccn2)c2ccc(Cl)cc2)cc1 (stereo not drawn)	none
